From ChEMBL document CHEMBL3352689 (J Med Chem, 2014)

What was measured:
[1] = AUC in rat at 10 mg/kg, po; format: ADME, organism-based; parameters: dose 10 mg/kg, route oral; settings: plasma
How it was run: (§1)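 Three male animals per species. The sodium salt was given as a single oral dose in 0.5% methyl cellulose. Plasma Tmax, Cmax, AUC and oral bioavailability were derived.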

Macaca fascicularis [2] = experiment: Total clearance in monkey at 1 mg/kg, iv; settings: cynomolgus monkey, in vivo
[3] = Tmax in guinea pig at 3 mg/kg, po; format: ADME, organism-based, Cavia porcellus; parameters: dose 3 mg/kg, route oral; settings: in vivo; how it was run: as §1
[4] = Volume of distribution at steady state in guinea pig at 1 mg/kg, iv; format: ADME, organism-based, Cavia porcellus; parameters: dose 1 mg/kg, route intravenous; settings: in vivo, read-out: Vdss
How it was run: (§2)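 Three male animals per species. Dosing was intravenous, with the compound in DMA/PEG400 or DMSO. Steady-state volume of distribution and total body clearance were derived from plasma levels.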

Rattus norvegicus [5] = experiment: Toxicity in rat at 200 mg/kg/day; format: organism-based; settings: in vivo
[6] = Oral bioavailability in rabbit at 10 mg/kg; format: ADME, organism-based, Oryctolagus cuniculus; settings: in vivo; how it was run: as §1
[7] = Tmax in dog at 10 mg/kg, po; format: ADME, organism-based, Canis lupus familiaris; parameters: dose 10 mg/kg, route oral; settings: in vivo; how it was run: as §1
[8] = Cmax in rat at 10 mg/kg, po; format: ADME, organism-based; parameters: dose 10 mg/kg, route oral; settings: in vivo; how it was run: as §1
[9] = Oral bioavailability in guinea pig at 3 mg/kg; format: ADME, organism-based, Cavia porcellus; settings: in vivo; how it was run: as §1
Macaca fascicularis [10] = experiment: Oral bioavailability in monkey assessed as 4-[2-({6-Fluoro-2-[({[3-(methyloxy)phenyl]methyl}amino)-carbonyl]-4-oxo-3,4-dihydroquinazolin-5-yl}oxy)ethyl]-benzoic acid at 3 mg/kg; settings: cynomolgus monkey, in vivo
[11] = AUC in dog at 10 mg/kg, po; format: ADME, organism-based, Canis lupus familiaris; parameters: dose 10 mg/kg, route oral; settings: plasma; how it was run: as §1
[12] = Metabolic stability in rabbit liver microsomes; format: ADME, Oryctolagus cuniculus
How it was run: (§3)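 The free acid was incubated with hepatic microsomes of each species. Stability is reported as clearance in μL/min/mg microsomal protein.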

Macaca fascicularis [13] = experiment: Tmax in monkey at 1 mg/kg, po; settings: cynomolgus monkey, in vivo
[14] = AUC in guinea pig at 3 mg/kg, po; format: ADME, organism-based, Cavia porcellus; parameters: dose 3 mg/kg, route oral; settings: plasma; how it was run: as §1
[15] = Metabolic stability in cynomolgus monkey liver microsomes
Macaca fascicularis [16] = experiment: Cmax in monkey at 1 mg/kg, po; settings: cynomolgus monkey, in vivo
[17] = Tmax in rat at 10 mg/kg, po; format: ADME, organism-based; parameters: dose 10 mg/kg, route oral; settings: in vivo; how it was run: as §1
Cavia porcellus = experiment: Oral bioavailability in guinea pig assessed as 4-[2-({6-Fluoro-2-[({[3-(methyloxy)phenyl]methyl}amino)-carbonyl]-4-oxo-3,4-dihydroquinazolin-5-yl}oxy)ethyl]-benzoic acid at 3 mg/kg; format: ADME, organism-based; settings: in vivo
How it was run: (§4)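 The free-acid form was dosed orally in 0.5% methyl cellulose at 3 mg/kg to three male animals. Oral bioavailability was calculated.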

Macaca fascicularis [18] = experiment: Oral bioavailability in monkey at 1 mg/kg; settings: cynomolgus monkey, in vivo
[19] = Oral bioavailability in rat at 10 mg/kg; format: ADME, organism-based; settings: in vivo; how it was run: as §1
[20] = AUC in rabbit at 10 mg/kg, po; format: ADME, organism-based, Oryctolagus cuniculus; parameters: dose 10 mg/kg, route oral; settings: plasma; how it was run: as §1
[21] = Total clearance in rat at 1 mg/kg, iv; format: ADME, organism-based; parameters: dose 1 mg/kg, route intravenous; settings: in vivo; how it was run: as §2
Canis familiaris = experiment: Oral bioavailability in dog assessed as 4-[2-({6-Fluoro-2-[({[3-(methyloxy)phenyl]methyl}amino)-carbonyl]-4-oxo-3,4-dihydroquinazolin-5-yl}oxy)ethyl]-benzoic acid at 3 mg/kg; format: ADME, organism-based, Canis lupus familiaris; settings: in vivo; how it was run: as §4
[22] = Total clearance in guinea pig at 1 mg/kg, iv; format: ADME, organism-based, Cavia porcellus; parameters: dose 1 mg/kg, route intravenous; settings: in vivo; how it was run: as §2
Liver = experiment: Metabolic stability in guinea pig liver microsomes; format: ADME, Cavia porcellus; how it was run: as §3
Oryctolagus cuniculus = experiment: Oral bioavailability in rabbit assessed as 4-[2-({6-Fluoro-2-[({[3-(methyloxy)phenyl]methyl}amino)-carbonyl]-4-oxo-3,4-dihydroquinazolin-5-yl}oxy)ethyl]-benzoic acid at 1 mg/kg; format: ADME, organism-based; settings: in vivo
How it was run: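 Rabbits, three males, received the free-acid form orally in 0.5% methyl cellulose at 1 mg/kg. Oral bioavailability was calculated.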

Macaca fascicularis [23] = experiment: AUC in monkey at 1 mg/kg, po; settings: cynomolgus monkey, plasma
[24] = Total clearance in dog at 1 mg/kg, iv; format: ADME, organism-based, Canis lupus familiaris; parameters: dose 1 mg/kg, route intravenous; settings: in vivo; how it was run: as §2
Liver microsome = experiment: Metabolic stability in human liver microsomes; format: ADME; how it was run: as §3
[25] = Cmax in dog at 10 mg/kg, po; format: ADME, organism-based, Canis lupus familiaris; parameters: dose 10 mg/kg, route oral; settings: in vivo; how it was run: as §1
[26] = Oral bioavailability in dog at 10 mg/kg; format: ADME, organism-based, Canis lupus familiaris; settings: in vivo; how it was run: as §1
[27] = Volume of distribution at steady state in rabbit at 0.1 mg/kg, iv; settings: in vivo, read-out: Vdss
[28] = Cmax in guinea pig at 3 mg/kg, po; format: ADME, organism-based, Cavia porcellus; parameters: dose 3 mg/kg, route oral; settings: in vivo; how it was run: as §1
[29] = Cmax in rabbit at 10 mg/kg, po; format: ADME, organism-based, Oryctolagus cuniculus; parameters: dose 10 mg/kg, route oral; settings: in vivo; how it was run: as §1
[30] = Tmax in rabbit at 10 mg/kg, po; format: ADME, organism-based, Oryctolagus cuniculus; parameters: dose 10 mg/kg, route oral; settings: in vivo; how it was run: as §1
[31] = Total clearance in rabbit at 0.1 mg/kg, iv; settings: in vivo
Macaca fascicularis [32] = experiment: Volume of distribution at steady state in monkey at 1 mg/kg, iv; settings: cynomolgus monkey, in vivo, read-out: Vdss
[33] = Volume of distribution at steady state in rat at 1 mg/kg, iv; format: ADME, organism-based; parameters: dose 1 mg/kg, route intravenous; settings: in vivo, read-out: Vdss; how it was run: as §2
Rattus norvegicus [34] = experiment: Oral bioavailability in rat assessed as 4-[2-({6-Fluoro-2-[({[3-(methyloxy)phenyl]methyl}amino)-carbonyl]-4-oxo-3,4-dihydroquinazolin-5-yl}oxy)ethyl]-benzoic acid at 3 mg/kg; format: ADME, organism-based; settings: in vivo; how it was run: as §4
[35] = Volume of distribution at steady state in dog at 1 mg/kg, iv; format: ADME, organism-based, Canis lupus familiaris; parameters: dose 1 mg/kg, route intravenous; settings: in vivo, read-out: Vdss; how it was run: as §2

AUC [1]: 1600 ng·h/mL
clearance (Macaca fascicularis [2]): 20.9 mL/min/kg
Tmax [3]: 0.5 h
Vd [4]: 5.39 L/kg
bioavailability [6]: 35%
Tmax [7]: 1.7 h
Cmax [8]: 439 ng/mL
bioavailability [9]: 74%
F (Macaca fascicularis [10]): 1.5%
AUC [11]: 31800 ng·h/mL
Stability [12]: 3 µL/min/mg
Tmax (Macaca fascicularis [13]): 2.8 h
AUC [14]: 1410 ng·h/mL
Stability [15]: 2 µL/min/mg
Cmax (Macaca fascicularis [16]): 45 ng/mL
Tmax [17]: 0.25 h
F (Cavia porcellus): 6.3%
bioavailability (Macaca fascicularis [18]): 45%
bioavailability [19]: 23%
AUC [20]: 15700 ng·h/mL
clearance [21]: 34.6 mL/min/kg
F (Canis familiaris): 3%
clearance [22]: 26.9 mL/min/kg
Stability (Liver): 1 µL/min/mg
F (Oryctolagus cuniculus): 11%
AUC (Macaca fascicularis [23]): 456 ng·h/mL
clearance [24]: 3.08 mL/min/kg
Stability (Liver microsome): 3 µL/min/mg
Cmax [25]: 3870 ng/mL
bioavailability [26]: 58%
Vd [27]: 1.14 L/kg
Cmax [28]: 439 ng/mL
Cmax [29]: 2290 ng/mL
Tmax [30]: 1.8 h
clearance [31]: 3.7 mL/min/kg
Vd (Macaca fascicularis [32]): 7.03 L/kg
Vd [33]: 0.995 L/kg
F (Rattus norvegicus [34]): 4.9%
Vd [35]: 0.731 L/kg
Compound: COc1cccc(CNC(=O)c2nc3ccc(F)c(OCCc4ccc(C(=O)[O-])cc4)c3c(=O)[nH]2)c1.[Na+]
Activity (Rattus norvegicus [5]): Non-toxic
